IC50 data for 70 compounds are collected here from ChEMBL document CHEMBL1135587, “Discovery and structure-activity relationship of N-(ureidoalkyl)-benzyl-piperidines as potent small molecule CC chemokine receptor-3 (CCR3) antagonists” (J Med Chem, 2002).

By IC50 is commonly meant the concentration that inhibits the measured activity by half.

The target of experiment [1] is T1, C-C chemokine receptor type 3 (Homo sapiens, UniProt P51677).
T1 sequence (P51677 whole entry): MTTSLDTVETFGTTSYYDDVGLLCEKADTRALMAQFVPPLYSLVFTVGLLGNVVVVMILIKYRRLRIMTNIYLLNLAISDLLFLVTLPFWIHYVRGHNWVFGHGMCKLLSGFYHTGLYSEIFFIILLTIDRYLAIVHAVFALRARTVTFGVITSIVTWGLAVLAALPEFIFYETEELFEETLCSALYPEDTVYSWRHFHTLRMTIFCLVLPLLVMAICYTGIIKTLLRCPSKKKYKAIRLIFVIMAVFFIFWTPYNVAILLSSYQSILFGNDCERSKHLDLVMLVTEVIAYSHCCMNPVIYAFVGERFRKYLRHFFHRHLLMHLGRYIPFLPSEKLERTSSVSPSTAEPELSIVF
The experiment in a line: Inhibitory activity against recombinant human Chemokine receptor type 3 (CCR3) expressed in chinese hamster ovary cells. The format is cell-based, CHO. In outline:
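CHO cells transfected with human CCR3, 5×10^5 per well, incubated 30 min at room temperature with 150 pM (final) 125I-labeled human eotaxin and compound. Binding buffer: RPMI 1640 with 0.5% BSA, 20 mM HEPES, 5 mM MgCl2. Filtration on protamine-treated filter plates, washed with binding buffer plus 0.5 M NaCl, filter counted. Nonspecific binding defined with 100 nM eotaxin. Percent inhibition taken against compound-free total binding. IC50 values are the mean of usually three determinations.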

For experiment [2], the target named is T2, C-C chemokine receptor type 1 (Homo sapiens, UniProt P32246).
T2 sequence (P32246 whole entry): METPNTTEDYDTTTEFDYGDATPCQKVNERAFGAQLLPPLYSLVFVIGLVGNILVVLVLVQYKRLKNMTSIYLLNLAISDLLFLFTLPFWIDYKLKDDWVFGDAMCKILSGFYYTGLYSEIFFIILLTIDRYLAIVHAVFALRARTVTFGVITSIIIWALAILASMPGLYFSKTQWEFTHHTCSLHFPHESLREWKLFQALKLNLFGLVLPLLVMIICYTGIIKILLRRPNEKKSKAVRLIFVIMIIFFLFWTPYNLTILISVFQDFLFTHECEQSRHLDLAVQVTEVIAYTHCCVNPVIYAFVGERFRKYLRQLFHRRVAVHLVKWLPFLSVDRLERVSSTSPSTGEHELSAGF
Put plainly: Inhibitory activity against human Chemokine receptor type 1 expressed in chinese hamster ovary cells. Type of experiment: cell-based, CHO.

Turning to `O=C(Nc1ccccc1)Nc1cccc(C(=O)O)c1CN1CCC(Cc2ccc(F)cc2)CC1`, the IC50 in experiment [1] came to 0.017 µM. `CC(=O)c1cccc(NC(=O)Nc2cc3c(cc2CN2CCC(Cc4ccccc4)CC2)OCO3)c1`: in experiment [1], the IC50 amounted to 0.228 µM. As to `CC(=O)c1cccc(NC(=O)Nc2cc3c(cc2CN2CCC(Cc4ccc(F)cc4)CC2)OCO3)c1`, in experiment [1], the IC50 is 0.04 µM. The same measure, in the same setting: in the case of `COC(=O)c1cccc(NC(=O)Nc2ccccc2)c1CN1CCC(Cc2ccc(F)cc2)CC1` it was 0.009 µM. On to `O=C(NCC(CCCN1CCC(O)(c2ccc(Cl)cc2)CC1)(c1ccccc1)c1ccccc1)Nc1cccc(C(F)(F)F)c1`, for which the IC50 in experiment [1] turned out to be 19.3 µM; in experiment [2] it was 1.41 µM.

`O=C(Nc1ccc2c[nH]nc2c1)Nc1ccccc1CN1CCC(Cc2ccccc2)CC1`: the IC50 in experiment [1] was 0.45 µM; in experiment [2], above 10 µM.

For `N#Cc1cccc(NC(=O)Nc2ccc(C(N)=O)cc2CN2CCC(Cc3ccc(F)cc3)CC2)c1`, the IC50 in experiment [1] was determined as 0.008 µM. As for `O=C(NCCc1ccc(F)cc1)Nc1ccccc1CN1CCN(Cc2ccccc2)CC1`, in experiment [1], the IC50 turned out to be 9.2 µM. Same read-out and setting: in the case of `O=C(Cc1ccc(F)cc1)Nc1ccccc1CCN1CCC(Cc2ccc(F)cc2)CC1` it was 0.153 µM; in that of `N#Cc1cccc(NC(=O)Nc2cc3c(cc2CN2CCC(Cc4ccccc4)CC2)OCO3)c1`, 0.237 µM; in that of `COc1cccc(NC(=O)Nc2ccc(CO)cc2CN2CCC(Cc3ccc(F)cc3)CC2)c1`, 0.047 µM. Regarding `O=C(NCCCO)Nc1ccccc1CN1CCC(Cc2ccccc2)CC1`, the IC50 in experiment [1] was 2.6 µM; in experiment [2] it was above 10 µM. On to `O=C(NCCc1ccc(F)cc1)Nc1ccccc1CN1CCC(Cc2ccccc2)CC1`, for which, in experiment [1], the IC50 amounted to 3.8 µM. As for `N#Cc1cccc(NC(=O)Nc2ccccc2CCN2CCC(Cc3ccccc3)CC2)c1`, the IC50 is 0.14 µM in experiment [1] and above 10 µM in experiment [2]. On to `CC(C)NC(=O)NCC(CCCN1CCC(O)(c2ccc(Cl)cc2)CC1)(c1ccccc1)c1ccccc1`, for which the IC50 in experiment [1] is 6.1 µM; in experiment [2] it was below 0.78 µM. For `COC(=O)N1CCC(NC(=O)NCC(CCCN2CCC(O)(c3ccc(Cl)cc3)CC2)(c2ccccc2)c2ccccc2)CC1`, the IC50 in experiment [1] is 5.3 µM; in experiment [2], 0.5 µM. As for `N#CC(CCCN1CCC(Cc2ccccc2)CC1)(c1ccccc1)c1ccccc1`, the IC50 was 4.6 µM in experiment [1] and above 50 µM in experiment [2].

As to `O=C(NCCCCO)NCC(CCCN1CCC(O)(c2ccc(Cl)cc2)CC1)(c1ccccc1)c1ccccc1`, the results for the IC50 in experiment [1] and in experiment [2] were 5.95 µM and 0.24 µM, respectively. For `O=C(NCc1ccccc1)NCC(CCCN1CCC(O)(c2ccc(Cl)cc2)CC1)(c1ccccc1)c1ccccc1`, in that order: 8.3 µM and below 0.78 µM. For the compound `O=C(NCC(c1ccccc1)c1ccccc1)Nc1ccccc1CN1CCC(Cc2ccccc2)CC1`, in experiment [1], the IC50 was found to be 2.65 µM.

Consider `C[N+]1(Cc2cc(O)ccc2NC(=O)Nc2cccc(C#N)c2)CCC(Cc2ccccc2)CC1` (configuration not stated), for which the IC50 in experiment [1] was 0.021 µM. For `Fc1ccc(CCCN2CCC3C(C2)c2cccc4c2N3CC4)cc1` (configuration not stated), in experiment [1], the IC50 worked out at 1 µM. Take `O=C(NCc1ccc2c(c1)OCO2)Nc1ccccc1CN1CCC(Cc2ccccc2)CC1`: in experiment [1], the IC50 is 1.75 µM. Consider `COC(=O)c1cccc(NC(=O)Nc2cccc(OC)c2)c1CN1CCC(Cc2ccc(F)cc2)CC1`, for which the IC50 in experiment [1] was found to be 0.011 µM. As for `O=C(NCc1ccc2c(c1)OCO2)Nc1ccccc1CN1CCC(C(=O)c2ccccc2)CC1`, in experiment [1], the IC50 is 7.35 µM. For the compound `N#Cc1cccc(NC(=O)Nc2ccc(O)cc2CN2CCC(Cc3ccccc3)CC2)c1`, in experiment [1], the 50% inhibitory concentration (IC50) was determined as 0.277 µM.

For `N#Cc1cccc(NC(=O)Nc2cccc(C(N)=O)c2CN2CCC(Cc3ccc(F)cc3)CC2)c1`, in experiment [1], the IC50 was 0.003 µM. Take `O=C(NCCc1ccc(F)cc1)NCC(CCCN1CCC(O)(c2ccc(Cl)cc2)CC1)(c1ccccc1)c1ccccc1`: the IC50 in experiment [1] stood at 2.2 µM; in experiment [2], 0.295 µM. For `c1ccc(CC2CCN(Cc3ccccc3)CC2)cc1`, in that order: 8.3 µM and above 50 µM. For the compound `COC(=O)c1cccc(NC(=O)Nc2cccc(C#N)c2)c1CN1CCC(Cc2ccc(F)cc2)CC1`, the IC50 in experiment [1] stood at 0.007 µM.

As to `COc1cccc(NC(=O)Nc2ccccc2CN2CCC(Cc3ccccc3)CC2)c1`, the IC50 in experiment [1] is 0.6 µM; in experiment [2], above 10 µM. `N#Cc1cccc(NC(=O)Nc2ccc(CO)cc2CN2CCC(Cc3ccc(F)cc3)CC2)c1`: in experiment [1], the IC50 came out at 0.055 µM. Same read-out and setting: for `N#Cc1cccc(NC(=O)Nc2ccccc2C(O)CN2CCC(Cc3ccc(F)cc3)CC2)c1` (configuration not stated) the value was 0.011 µM; for `COc1cccc(NC(=O)Nc2cc3c(cc2CN2CCC(Cc4ccc(F)cc4)CC2)OCO3)c1`, 0.141 µM. As for `COC(=O)c1ccc(NC(=O)Nc2cccc(OC)c2)c(CN2CCC(Cc3ccc(F)cc3)CC2)c1`, in experiment [1], the IC50 was 0.064 µM. Same read-out and setting: for `N#Cc1cccc(NC(=O)NCc2ccccc2CN2CCC(Cc3ccccc3)CC2)c1` the value was 2.8 µM. On to `O=C(Nc1cc(F)ccc1F)Nc1ccccc1CN1CCC(c2ccccc2)CC1`, for which the IC50 in experiment [1] was 11 µM. Same read-out and setting: for `COc1cccc(NC(=O)Nc2ccccc2CCN2CCC(Cc3ccc(F)cc3)CC2)c1` the value was 0.011 µM.

With `COc1cccc(NC(=O)NCc2ccccc2CN2CCC(Cc3ccccc3)CC2)c1`, the IC50 in experiment [1] worked out at 2.4 µM.

Turning to `C[N+]1(Cc2cc3c(cc2NC(=O)Nc2cccc(C#N)c2)OCO3)CCC(Cc2ccccc2)CC1` (configuration not stated), the IC50 in experiment [1] was determined as 0.011 µM. Turning to `CC(=O)c1cccc(NC(=O)Nc2cc3c(cc2C[N+]2(C)CCC(Cc4ccc(F)cc4)CC2)OCO3)c1` (configuration not stated), in experiment [1], the IC50 amounted to 0.001 µM. For the compound `O=C(Nc1ccccc1)Nc1ccccc1CN1CCC(Cc2ccc(F)cc2)CC1`, the IC50 in experiment [1] came to 0.361 µM. Still for that read-out and setting: in the case of `O=C(Nc1ccccc1)Nc1ccccc1C(O)CN1CCC(Cc2ccccc2)CC1` (configuration not stated) it was 0.249 µM; in that of `CC1C2=C(CC=CC2)C(=O)N1CC1CCN(CCc2ccccc2)CC1` (configuration not stated), 12 µM; in that of `COc1ccc(NC(=O)NCc2ccccc2CN2CCC(Cc3ccccc3)CC2)cc1`, 1.3 µM. Turning to `OC1(c2ccc(Cl)cc2)CCN(CCCCc2ccccc2)CC1`, in experiment [1], the IC50 was found to be 14.5 µM. Take `N#Cc1cccc(NC(=O)Nc2cc3c(cc2CN2CCC(Cc4ccc(F)cc4)CC2)OCO3)c1`: the IC50 in experiment [1] was 0.085 µM. Regarding `O=C(Nc1cccc(CN2CCC(Cc3ccccc3)CC2)c1)NC1CCN(Cc2ccccc2)CC1`, the IC50 in experiment [1] came out at 3.7 µM.

For the compound `CC(=O)c1cccc(NC(=O)Nc2ccccc2CN2CCC(Cc3ccc(F)cc3)CC2)c1`, in experiment [1], the IC50 is 0.125 µM. For the compound `c1ccc(CCCCN2CCN(Cc3ccccc3)CC2)cc1`, the IC50 in experiment [1] was found to be 8.4 µM. For `COc1cccc(NC(=O)Nc2ccccc2C(O)CN2CCC(Cc3ccc(F)cc3)CC2)c1` (configuration not stated), the IC50 in experiment [1] came out at 0.021 µM. On the same count and under the same terms, for `COC(=O)c1ccc(CN2CCC(Cc3ccccc3)CC2)c(NC(=O)Nc2cccc(OC)c2)c1` the value was 0.777 µM. Take `COc1cccc(NC(=O)Nc2cc(CO)ccc2CN2CCC(Cc3ccccc3)CC2)c1`: the IC50 in experiment [1] came to 0.36 µM. Same read-out and setting: for `N#Cc1cccc(NC(=O)Nc2c(CN3CCC(Cc4ccc(F)cc4)CC3)ccc3ccccc23)c1` the value was 0.529 µM; for `COC(=O)c1ccc(NC(=O)Nc2cccc(C(C)=O)c2)c(CN2CCC(Cc3ccc(F)cc3)CC2)c1`, 0.042 µM. Still for that read-out and setting: for `O=C(Nc1ccc(F)cc1)Nc1ccccc1CCN1CCC(Cc2ccc(F)cc2)CC1` the value was 0.035 µM; for `O=C(Nc1ccc2[nH]ncc2c1)Nc1cc2c(cc1CN1CCC(Cc3ccccc3)CC1)OCO2`, 0.26 µM; for `O=C(Nc1cc(F)ccc1F)Nc1ccccc1CN1CCC(C(=O)c2ccccc2)CC1`, 4.65 µM. Consider `COC(=O)c1ccc(NC(=O)Nc2cccc(C#N)c2)c(CN2CCC(Cc3ccc(F)cc3)CC2)c1`, for which the IC50 in experiment [1] is 0.067 µM.

Consider `O=C(NCCCO)NC(Cc1ccccc1)c1ccccc1` (configuration not stated), for which the IC50 in experiment [1] stood at 50 µM. As to `O=C(Nc1ccccc1)Nc1ccccc1C(O)CN1CCC(Cc2ccc(F)cc2)CC1` (configuration not stated), the IC50 in experiment [1] is 0.024 µM. Take `O=C(Nc1ccccc1)Nc1cccc(CO)c1CN1CCC(Cc2ccc(F)cc2)CC1`: the IC50 in experiment [1] stood at 0.053 µM. In the case of `O=C1CC2(CCc3ccccc32)C(=O)N1CC1CCN(CCc2ccccc2)CC1` (configuration not stated), the IC50 in experiment [1] is 2 µM. Same read-out and setting: for `C[N+]1(Cc2cc3c(cc2NC(=O)Nc2cccc(C#N)c2)OCO3)CCC(Cc2ccc(F)cc2)CC1` (configuration not stated) the value was 0.002 µM.

Take `N#Cc1cccc(NC(=O)Nc2cc(CO)ccc2CN2CCC(Cc3ccccc3)CC2)c1`: in experiment [1], the IC50 came to 0.114 µM. On the same count and under the same terms, for `N#Cc1cccc(NC(=O)Nc2ccccc2CN2CCC(Cc3ccc(F)cc3)CC2)c1` the value was 0.31 µM; for `O=C(NCC(c1ccccc1)c1ccccc1)Nc1ccccc1CN1CCC(C(=O)c2ccccc2)CC1`, 3.9 µM; for `O=C(Nc1cccc(CN2CCC(Cc3ccccc3)CC2)c1)Nc1ccc2[nH]ncc2c1`, 0.62 µM.

On to `N#Cc1cccc(NC(=O)Nc2ccccc2CCN2CCC(Cc3ccc(F)cc3)CC2)c1`, for which, in experiment [1], the IC50 came out at 0.014 µM. As to `N#Cc1cccc(NC(=O)Nc2cccc(CN3CCC(Cc4ccccc4)CC3)c2)c1`, in experiment [1], the IC50 was 0.45 µM.
